Activity calls are given as the source filed them.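 The calls were made as follows, unless noted: active = GFP response above 150% of the DMSO level; inconclusive = fewer than 70 events counted for a yeast strain; inactive = the rest.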

The source of these data is PubChem BioAssay.

Test [1] can be described thus: RPL19A-GFP modulators, yeast TOR pathway, confirmation, cell-based, S. cerevisiae, flow cytometry, cherry picks, mother/daughter gates (AID 2270;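 active = GFP response below 50% of the DMSO control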). The following applies: S. cerevisiae RPL19A-GFP strain, 3 h, at 10 µM, stronger effect = lower value, 100 = same GFP as DMSO wells.
Test [2] is described as follows: LAP4-GFP expression modulators in yeast, confirmation, cell-based, cherry picks, flow cytometry, mother/daughter gates (AID 2271;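 active = GFP response above 150% of the DMSO control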;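 also: ratio of sample to DMSO plate mean so 100% equals DMSO level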). The following applies: S. cerevisiae LAP4-GFP strain, 3 h, at 10 µM, stronger effect = higher value, 100 means same as DMSO control. A digest of the protocol:
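System: Alexa 633-stained baker's yeast GFP-fusion strain / Medium: synthetic complete (SC) yeast growth medium / Doses: compound at 10 µM, single point / Times: 3 h treatment at 30 °C with rotation / Detection: HT flow cytometry, GFP fluorescence channel / Benchmarks: DMSO-only negative wells, rapamycin 400 ng/mL positive wells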

Test [3] can be described thus: modulators of MEP2-GFP levels in yeast, confirmation, S. cerevisiae, flow cytometry GFP, cherry picks (AID 2272;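 active = GFP response above 150% of the DMSO control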;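 also: ratio of well signal to plate DMSO mean so 100% equals DMSO level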). The following applies: S. cerevisiae MEP2-GFP strain, 3 h, at 10 µM, stronger effect = higher value. (A flow cytometer gives signals particle by particle.)
Test [4] in a line: AGP1-GFP expression modulators, hit retest, confirmation, cell-based, flow cytometry, S. cerevisiae, cherry picks (AID 2273).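 Also: median GFP channel fluorescence over the whole cell population gate.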 The following applies: S. cerevisiae AGP1-GFP strain, 3 h, at 10 µM.
Test [5] in a line: modulators of CIT2-GFP expression in yeast, confirmation, S. cerevisiae, GFP fusion, cherry picks, mother/daughter gates (AID 2274). The following applies: S. cerevisiae CIT2-GFP strain, flow cytometry, 3 h, at 10 µM, stronger effect = higher value.
Where [6] appears, read: measured here: daughter cell gate.
The mark [7] stands for this setting: measured here: mother cell gate.
The mark [8] stands for this setting: measured here: daughter cell gate response.
[9] abbreviates: measured here: mother cell gate response.

Regarding `CCNc1nc(-c2ccc(Cl)cc2)cs1`, the GFP response vs DMSO was 101% (inactive) in test [1], 100% in test [1] (setting [6]), 101% in test [1] (setting [7]) and 102% (inactive) in test [3]. The GFP response relative to DMSO in test [2] is 93.8% (inactive); in test [2] (setting [8]), 97.2%; in test [2] (setting [9]), 96.2%. In addition, the GFP response, % of DMSO in test [4] is 97.8% (inactive); in test [5], 104% (inactive); in test [5] (setting [6]) it was 101%; in test [5] (setting [7]), 106%.
Consider `COc1ccc(NS(=O)(=O)c2cccc3ccccc23)cc1`, for which the GFP response vs DMSO in test [1] is 99.4% (inactive); in test [1] (setting [6]), 99.6%; in test [1] (setting [7]) it was 99.2%; in test [3], 102% (inactive). For the same compound, the GFP response relative to DMSO in test [2] is 97.9% (inactive); in test [2] (setting [8]), 97.6%; in test [2] (setting [9]), 97.2%. Also, the GFP response, % of DMSO in test [4] is 101% (inactive); in test [5], 99.7% (inactive); in test [5] (setting [6]), 99.1%; in test [5] (setting [7]), 98.5%.
As to `Cc1ccc2[nH]c(C)c(/C=C/c3cc[n+](C)cc3)c2c1`, the GFP response vs DMSO in test [1] is 118% (inactive); in test [1] (setting [6]), 120%; in test [1] (setting [7]), 117%; in test [3], 268% (active). The values for the GFP response relative to DMSO in test [2], in test [2] (setting [8]) and in test [2] (setting [9]) were 198% (active), 210% and 190%, respectively. Moreover, the GFP response, % of DMSO in test [4] was 122% (inactive); in test [5], 223% (active); in test [5] (setting [6]) it was 241%; in test [5] (setting [7]) it was 211%.
With `N=c1n(CCN2CCCCC2)c2ccccc2n1CC(=O)c1ccc(Cl)c(Cl)c1`, the GFP response vs DMSO in test [1] is 99.5% (inactive); in test [1] (setting [6]), 99%; in test [1] (setting [7]), 100%; in test [3], 100% (inactive). Also, the values for the GFP response relative to DMSO in test [2], in test [2] (setting [8]) and in test [2] (setting [9]) were 101% (inactive), 100% and 102%, respectively. Moreover, the GFP response, % of DMSO in test [4] was 99.4% (inactive); in test [5], 96.5% (inactive); in test [5] (setting [6]) it was 93.2%; in test [5] (setting [7]), 78.3%.
Regarding `CCOC(=O)Cc1csc(NC(=O)CCCCCN2C(=O)c3cccc4cccc(c34)C2=O)n1`, the GFP response vs DMSO in test [1] was 98.7% (inactive); in test [1] (setting [6]) it was 99.3%; in test [1] (setting [7]), 99.3%; in test [3], 102% (inactive). Further, the GFP response relative to DMSO in test [2] is 88.4% (inactive); in test [2] (setting [8]) it was 87.8%; in test [2] (setting [9]), 89.7%. For the same compound, the GFP response, % of DMSO was 98.2% (inactive) in test [4], 102% (inactive) in test [5], 98.3% in test [5] (setting [6]) and 101% in test [5] (setting [7]).
Consider `CSc1nc2ccc(S(=O)(=O)N3CCCC3)cc2s1`, for which the GFP response vs DMSO was 90.5% (inactive) in test [1], 85.5% in test [1] (setting [6]), 93.3% in test [1] (setting [7]) and 95.7% (inactive) in test [3]. The GFP response relative to DMSO in test [2] was 135% (inactive); in test [2] (setting [8]), 128%; in test [2] (setting [9]), 140%. The GFP response, % of DMSO is 94.1% (inactive) in test [4], 78.2% (inactive) in test [5], 75.2% in test [5] (setting [6]) and 80.5% in test [5] (setting [7]).
Consider `CCc1noc(C)c1C(=O)Nc1nc(-c2cc(C)ccc2C)c(C)s1`, for which the GFP response vs DMSO in test [1] is 103% (inactive); in test [1] (setting [6]), 103%; in test [1] (setting [7]), 103%; in test [3], 100% (inactive). Besides, the GFP response relative to DMSO in test [2] was 95% (inactive); in test [2] (setting [8]) it was 95.6%; in test [2] (setting [9]), 99.3%. The GFP response, % of DMSO was 94.1% (inactive) in test [4], 106% (inactive) in test [5], 99.7% in test [5] (setting [6]) and 107% in test [5] (setting [7]).
Take `COc1ccccc1C1CCN(Cc2c(C)[nH]c3ccccc23)CC1`: the GFP response vs DMSO in test [1] is 103% (inactive); in test [1] (setting [6]), 102%; in test [1] (setting [7]), 104%; in test [3] it was 99% (inactive). In addition, the figures for the GFP response relative to DMSO in test [2], in test [2] (setting [8]) and in test [2] (setting [9]) were 97% (inactive), 95.9% and 96.2%, respectively. Further, the GFP response, % of DMSO was 102% (inactive) in test [4], 98.8% (inactive) in test [5], 97.4% in test [5] (setting [6]) and 98.1% in test [5] (setting [7]).
As to `CCCCOC(=O)C1CCC[C@@H](C)N1` (some centres undefined), the GFP response vs DMSO is 101% (inactive) in test [1], 102% in test [1] (setting [6]), 100% in test [1] (setting [7]) and 103% (inactive) in test [3]. Also, the values for the GFP response relative to DMSO in test [2], in test [2] (setting [8]) and in test [2] (setting [9]) were 98.9% (inactive), 101% and 99.5%, respectively. In addition, the GFP response, % of DMSO was 102% (inactive) in test [4], 100% (inactive) in test [5], 101% in test [5] (setting [6]) and 100% in test [5] (setting [7]).
Consider `COc1ccc(-c2ccc(S(=O)(=O)N3CCOCC3)cc2)cc1`, for which the GFP response vs DMSO in test [1] was 95.4% (inactive); in test [1] (setting [6]) it was 93.9%; in test [1] (setting [7]), 95.7%; in test [3] it was 99% (inactive). Moreover, the GFP response relative to DMSO was 107% (inactive) in test [2], 106% in test [2] (setting [8]) and 107% in test [2] (setting [9]). Besides, the GFP response, % of DMSO in test [4] is 100% (inactive); in test [5] it was 100% (inactive); in test [5] (setting [6]), 97.4%; in test [5] (setting [7]), 102%.
As to `CCNC(=O)/C(C#N)=C/c1c(N2CC(C)OC(C)C2)nc2ccccn2c1=O` (centres undefined), the GFP response vs DMSO is 97.8% (inactive) in test [1], 99.3% in test [1] (setting [6]), 98.1% in test [1] (setting [7]) and 99% (inactive) in test [3]. For the same compound, the GFP response relative to DMSO is 99.5% (inactive) in test [2], 102% in test [2] (setting [8]) and 99.4% in test [2] (setting [9]). Moreover, the GFP response, % of DMSO in test [4] was 106% (inactive); in test [5] it was 103% (inactive); in test [5] (setting [6]) it was 103%; in test [5] (setting [7]), 104%.
`COc1ccc(CCNc2nc(-c3sc(C)nc3C)cs2)cc1OC`: the GFP response vs DMSO in test [1] is 96.6% (inactive); in test [1] (setting [6]), 97.6%; in test [1] (setting [7]), 95.4%; in test [3], 102% (inactive). In addition, the values for the GFP response relative to DMSO in test [2], in test [2] (setting [8]) and in test [2] (setting [9]) were 106% (inactive), 104% and 105%, respectively. Also, the GFP response, % of DMSO was 93.7% (inactive) in test [4], 101% (inactive) in test [5], 103% in test [5] (setting [6]) and 99.7% in test [5] (setting [7]).
On to `O=C(COC(=O)c1n[nH]c2ccccc12)c1ccc(F)c(F)c1`, for which the GFP response vs DMSO was 97.1% (inactive) in test [1], 98.7% in test [1] (setting [6]), 96.3% in test [1] (setting [7]) and 103% (inactive) in test [3]. In addition, the figures for the GFP response relative to DMSO in test [2], in test [2] (setting [8]) and in test [2] (setting [9]) were 104% (inactive), 97.5% and 106%, respectively. For the same compound, the GFP response, % of DMSO is 97% (inactive) in test [4], 98.6% (inactive) in test [5], 101% in test [5] (setting [6]) and 98.2% in test [5] (setting [7]).
For `CC(=O)Nc1ccc(NC(=O)c2ccccc2F)cc1`, the GFP response vs DMSO in test [1] was 99.8% (inactive); in test [1] (setting [6]), 100%; in test [1] (setting [7]), 98.6%; in test [3] it was 99% (inactive). Besides, the GFP response relative to DMSO was 94.4% (inactive) in test [2], 94.2% in test [2] (setting [8]) and 94.1% in test [2] (setting [9]). Moreover, the GFP response, % of DMSO in test [4] is 100% (inactive); in test [5], 103% (inactive); in test [5] (setting [6]), 101%; in test [5] (setting [7]), 99.3%.
